ChEMBL document CHEMBL4819003, “Optimization of novel oxidative DIMs as Nur77 modulators of the Nur77-Bcl-2 apoptotic pathway” (Eur J Med Chem, 2021)
Active and inactive are the calls of the source. No cut-off for these calls is given here.

Experiments:
HCT-116 [1] = experiment: Induction of apoptosis in human HCT-116 cells assessed as PARP cleavage at 0.5 uM measured after 6 hrs by western blot assay; format: functional, cell-based
Procedure, shortened: (§1)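 Cells exposed to 0.5 µM for 6 h. Lysates resolved by SDS-PAGE and blotted to PVDF, blocked in 5% milk/TBST, probed with primary antibodies at 1:1000, ECL detection. Apoptosis scored as the densitometric ratio of cleaved PARP band to intact PARP band; mean ± SD, n = 3.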

MDA-MB-231 [2] = experiment: Induction of apoptosis in human MDA-MB-231 cells assessed as PARP cleavage at 0.5 uM measured after 6 hrs by western blot assay; format: functional, cell-based; procedure, shortened: as §1
SW-620 = experiment: Cytotoxicity against human SW-620 cells assessed as inhibition of cell growth measured after 24 hrs by MTT assay; format: functional, cell-based; settings: SW-620, 24 h
Procedure, shortened: (§2)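 MTT viability assay, 24 h exposure to a concentration series, 10^4 cells/well. Cancer lines were in DMEM (BT549, MDA-MB-231) or RPMI-1640 (HCT116, SW620) with 10% FBS. MCF10A and NCM460 were in DMEM with 20% FBS and 10 ng/ml EGF. MTT at 5 mg/mL for 4 h at 37 °C, formazan dissolved in DMSO, A490. IC50 from curve fit; mean ± SD, at least 6 experiments.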

HCT-116 [3] = experiment: Cytotoxicity against human HCT-116 cells assessed as inhibition of cell growth measured after 24 hrs by MTT assay; format: functional, cell-based; procedure, shortened: as §2
NCM460 = experiment: Cytotoxicity against human NCM460 cells assessed as inhibition of cell growth measured after 24 hrs by MTT assay; format: cell-based; procedure, shortened: as §2
MEF [4] = experiment: Induction of apoptosis in mouse MEF cells lacking Nur77 assessed as PARP cleavage at 0.5 uM measured after 6 hrs by western blot assay; format: functional, cell-based
Procedure, shortened: (§3)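 Wild-type, Nur77−/− or Bcl-2−/− mouse embryonic fibroblasts grown in DMEM with 10% FBS and treated with 0.5 µM for 6 h. PARP cleavage detected by western blot, primary antibodies at 1:1000, ECL.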

MEF [5] = experiment: Induction of apoptosis in mouse MEF cells deficient in Bcl2 assessed as PARP cleavage at 0.5 uM measured after 6 hrs by Western blot assay; format: functional, cell-based; procedure, shortened: as §3
MCF-10A = experiment: Cytotoxicity against human MCF-10A cells assessed as inhibition of cell growth measured after 24 hrs by MTT assay; format: cell-based; procedure, shortened: as §2
BT-549 = experiment: Cytotoxicity against human BT-549 cells assessed as inhibition of cell growth measured after 24 hrs by MTT assay; format: functional, cell-based; settings: BT-549, 24 h; procedure, shortened: as §2
MEF [6] = experiment: Induction of apoptosis in wild type mouse MEF cells assessed as PARP cleavage at 0.5 uM measured after 6 hrs by western blot assay; format: functional, cell-based; procedure, shortened: as §3
MDA-MB-231 [7] = experiment: Cytotoxicity against human MDA-MB-231 cells assessed as inhibition of cell growth measured after 24 hrs by MTT assay; format: functional, cell-based; settings: MDA-MB-231, 24 h; procedure, shortened: as §2
[8] = target: T1, Nuclear receptor subfamily 4immunitygroup A member 1 (Homo sapiens, UniProt P22736); experiment: Binding affinity to recombinant human N-terminal His-tagged Nur77-LBD (367 to 598 residues) expressed in Escherichia coli BL21 DE3 by surface plasmon resonance assay
T1 sequence (P22736 whole entry, the tested form may be a part): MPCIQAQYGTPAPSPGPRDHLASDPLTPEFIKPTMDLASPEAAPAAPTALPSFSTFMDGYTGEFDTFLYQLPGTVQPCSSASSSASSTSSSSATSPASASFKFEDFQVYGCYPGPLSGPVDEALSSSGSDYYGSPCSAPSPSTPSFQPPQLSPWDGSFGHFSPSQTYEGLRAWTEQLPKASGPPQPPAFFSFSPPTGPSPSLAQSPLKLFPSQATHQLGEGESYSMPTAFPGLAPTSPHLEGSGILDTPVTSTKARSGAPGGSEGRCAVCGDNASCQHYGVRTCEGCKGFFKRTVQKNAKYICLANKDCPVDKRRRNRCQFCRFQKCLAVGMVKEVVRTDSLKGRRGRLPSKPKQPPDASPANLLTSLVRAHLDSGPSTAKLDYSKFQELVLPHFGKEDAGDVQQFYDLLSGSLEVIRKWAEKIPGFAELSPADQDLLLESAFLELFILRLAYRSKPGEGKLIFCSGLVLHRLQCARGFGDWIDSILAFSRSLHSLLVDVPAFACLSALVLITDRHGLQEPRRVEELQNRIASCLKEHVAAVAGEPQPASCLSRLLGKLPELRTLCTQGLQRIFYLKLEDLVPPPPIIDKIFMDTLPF
Procedure, shortened: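 His-tagged human Nur77-LBD (367–598) from E. coli BL21 DE3, diluted to 0.05 mg/mL in 10 mM NaAc pH 5.0 and amine-coupled to a CM5 chip (~9000 RU). Compounds at 0.01–5 µM in PBS with 0.4% DMSO, 25 °C, 30 µL/min; 150 s association, 420 s dissociation, regeneration with 10 mM glycine-HCl pH 2.5. Reference- and blank-subtracted; Kd from global 1:1 kinetic fit.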

[9] = target: T1, Nuclear receptor subfamily 4immunitygroup A member 1; experiment: Binding affinity to recombinant human N-terminal His-tagged Nur77-LBD (367 to 598 residues) expressed in Escherichia coli BL21 DE3 by flourescence quenching assay
Procedure, shortened: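 Human Nur77-LBD (367–598), N-terminal His tag, pET15b in E. coli BL21 DE3, Ni resin purified. Nur77-LBD at 1 µM in PBS in a quartz cell, titrated with compound over 0.01–1 µM at 25 °C. Excitation 280 nm, emission scanned 300–500 nm; peak intensity at 330 nm versus compound concentration fitted to a reported formula for Kd.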

MDA-MB-231 [10] = experiment: Induction of apoptosis in human MDA-MB-231 cells assessed as PARP cleavage at 0.5 uM measured after 6 hrs by western blot assay relative to Di(1H-indol-3-yl)(4-(trifluoromethyl)phenyl)methylium methanesulfonate; format: functional
Procedure, shortened: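 MDA-MB-231 in DMEM with 10% FBS, 0.5 µM for 6 h, then PARP western blot with 1:1000 primary antibodies and ECL. Cleaved PARP/PARP band intensity ratio expressed relative to the reference methylium methanesulfonate, whose ratio was set to 1. Mean ± SD, n = 3.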

| SMILES | Activity (HCT-116 [1]) | Activity (MDA-MB-231 [2]) | further results |
| --- | --- | --- | --- |
| Clc1ccc([C+](c2c[nH]c3ccccc23)c2c[nH]c3ccccc23)cc1 | Active | inactive | – |
| O=C(O)c1ccc([C+](c2c[nH]c3ccccc23)c2c[nH]c3ccccc23)cc1 | Active | inactive | – |
| O=[N+]([O-])c1ccc([C+](c2c[nH]c3ccccc23)c2c[nH]c3ccccc23)cc1 | Active | inactive | – |
| Cn1cc([C+](c2ccc(C(F)(F)F)cc2)c2cn(C)c3ccccc23)c2ccccc21 | inactive | Active | – |
| c1cncc([C+](c2c[nH]c3ccccc23)c2c[nH]c3ccccc23)c1 | Active | inactive | – |
| Oc1ccccc1[C+](c1c[nH]c2ccccc12)c1c[nH]c2ccccc12 | inactive | inactive | – |
| COc1ccc([C+](c2c[nH]c3ccccc23)c2c[nH]c3ccccc23)cc1 | inactive | inactive | – |
| FC(F)(F)c1ccc([C+](c2c[nH]c3ccccc23)c2c[nH]c3ccccc23)cn1 | Active | Active | IC50 (SW-620): 140 nM; IC50 (HCT-116 [3]; Homo sapiens, HCT-116, 24 h): 350 nM; IC50 (NCM460; Homo sapiens, NCM460, 24 h): 8100 nM; Activity (MEF [4]): inactive; Activity (MEF [5]): inactive; IC50 (MCF-10A; Homo sapiens, MCF-10A, 24 h): 2980 nM; IC50 (BT-549): 50 nM; Activity (MEF [6]): Active; IC50 (MDA-MB-231 [7]): 230 nM |
| c1ccc2c([C+](c3c[nH]c4ccccc34)c3csc4ccccc34)c[nH]c2c1 | Active | inactive | – |
| CCCCCn1cc([C+](c2ccc(C(F)(F)F)cc2)c2c[nH]c3ccccc23)c2ccccc21 | inactive | inactive | – |
| Oc1ccc([C+](c2c[nH]c3ccccc23)c2c[nH]c3ccccc23)cc1 | inactive | Active | – |
| CCCn1cc([C+](c2ccc(C(F)(F)F)cc2)c2c[nH]c3ccccc23)c2ccccc21 | Active | Active | IC50 (SW-620): 160 nM; IC50 (HCT-116 [3]; Homo sapiens, HCT-116, 24 h): 350 nM; IC50 (NCM460; Homo sapiens, NCM460, 24 h): 5090 nM; Activity (MEF [4]): inactive; Activity (MEF [5]): inactive; IC50 (MCF-10A; Homo sapiens, MCF-10A, 24 h): 1310 nM; IC50 (BT-549): 100 nM; Activity (MEF [6]): Active; IC50 (MDA-MB-231 [7]): 170 nM |
| COc1cccc([C+](c2c[nH]c3ccccc23)c2c[nH]c3ccccc23)c1 | Active | inactive | – |
| c1csc([C+](c2c[nH]c3ccccc23)c2c[nH]c3ccccc23)c1 | Active | inactive | – |
| CCc1ccc([C+](c2c[nH]c3ccccc23)c2c[nH]c3ccccc23)cc1 | inactive | inactive | – |
| Clc1ccccc1[C+](c1c[nH]c2ccccc12)c1c[nH]c2ccccc12 | inactive | inactive | – |
| Clc1cccc([C+](c2c[nH]c3ccccc23)c2c[nH]c3ccccc23)c1 | Active | inactive | – |
| Fc1ccc([C+](c2c[nH]c3ccccc23)c2c[nH]c3ccccc23)cc1 | Active | Active | – |

| SMILES | Activity (HCT-116 [1]) | Activity (MDA-MB-231 [2]) | further results |
| --- | --- | --- | --- |
| Oc1cccc([C+](c2c[nH]c3ccccc23)c2c[nH]c3ccccc23)c1 | Active | inactive | – |
| Cc1ccc([C+](c2c[nH]c3ccccc23)c2c[nH]c3ccccc23)cc1 | inactive | inactive | – |
| FC(F)(F)c1ccc([C+](c2c[nH]c3ccccc23)c2c[nH]c3ccccc23)cc1 | – | – | IC50 (HCT-116 [3]; hct-116): 260 nM; IC50 (NCM460; ncm460): 5130 nM; IC50 (MCF-10A; mcf-10a): 3580 nM |
| FC(F)(F)c1ccccc1[C+](c1c[nH]c2ccccc12)c1c[nH]c2ccccc12 | inactive | inactive | – |
| Fc1ccccc1[C+](c1c[nH]c2ccccc12)c1c[nH]c2ccccc12 | inactive | inactive | – |
| Cc1cccc([C+](c2c[nH]c3ccccc23)c2c[nH]c3ccccc23)c1 | Active | inactive | – |
| c1coc([C+](c2c[nH]c3ccccc23)c2c[nH]c3ccccc23)c1 | Active | inactive | – |
| CC(C)(C)c1ccc([C+](c2c[nH]c3ccccc23)c2c[nH]c3ccccc23)cc1 | inactive | inactive | – |
| c1ccc2c([C+](c3c[nH]c4ccccc34)c3c[nH]c4ccccc34)c[nH]c2c1 | Active | inactive | – |
| CCn1cc([C+](c2ccc(C(F)(F)F)cc2)c2c[nH]c3ccccc23)c2ccccc21 | Active | Active | IC50 (SW-620): 100 nM; IC50 (HCT-116 [3]; Homo sapiens, HCT-116, 24 h): 100 nM; IC50 (NCM460; Homo sapiens, NCM460, 24 h): 3080 nM; Activity (MEF [4]): inactive; Activity (MEF [5]): inactive; IC50 (MCF-10A; Homo sapiens, MCF-10A, 24 h): 1500 nM; Kd [8]: 36 nM; Kd [9]: 66 nM; IC50 (BT-549): 50 nM; Activity (MEF [6]): Active; IC50 (MDA-MB-231 [7]): 80 nM |
| c1ccc(-c2ccc([C+](c3c[nH]c4ccccc34)c3c[nH]c4ccccc34)cc2)cc1 | Active | Active | – |
| Fc1cccc([C+](c2c[nH]c3ccccc23)c2c[nH]c3ccccc23)c1 | Active | Active | – |
| COC(=O)c1ccc([C+](c2c[nH]c3ccccc23)c2c[nH]c3ccccc23)cc1 | Active | Active | – |
| CCCCn1cc([C+](c2ccc(C(F)(F)F)cc2)c2c[nH]c3ccccc23)c2ccccc21 | Active | Active | – |
| FC(F)(F)c1ccc([C+](c2c[nH]c3ccccc23)c2c[nH]c3ccccc23)c(C(F)(F)F)c1 | inactive | inactive | – |
| CS(=O)(=O)[O-].c1ccc([C+](c2c[nH]c3ccccc23)c2c[nH]c3ccccc23)cc1 | inactive | Active | fold change (FC) (MDA-MB-231 [10]): 0.01 |
| FC(F)(F)c1cccc([C+](c2c[nH]c3ccccc23)c2c[nH]c3ccccc23)c1.[Cl-] | Active | Active | fold change (FC) (MDA-MB-231 [10]): 1.76; IC50 (SW-620): 130 nM; IC50 (HCT-116 [3]; Homo sapiens, HCT-116, 24 h): 310 nM; IC50 (NCM460; Homo sapiens, NCM460, 24 h): 10000 nM; IC50 (MCF-10A; Homo sapiens, MCF-10A, 24 h): 5030 nM; IC50 (BT-549): 70 nM; IC50 (MDA-MB-231 [7]): 290 nM |
